Experimental data taken from ChEMBL document CHEMBL2434825, “2-Heteroarylimino-5-arylidene-4-thiazolidinones as a new class of non-nucleoside inhibitors of HCV NS5B polymerase” (Eur J Med Chem, 2013).
Activity calls are given as the source filed them. No cut-off for these calls is given here.

What was measured:
Hepatitis C virus [1] = assay: Antiviral activity against Hepatitis C virus subtype 2a infected in human Huh7.5 cells assessed as inhibition of viral RNA replication at 100 uM after 42 hrs by […] assay relative to control; type: functional, Hepacivirus hominis; details: genotype 2a; for inhibition at 100 µM: Huh-7, 42 h; for inhibition: Hepacivirus hominis, Huh-7
Procedure, shortened: (§1)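 Replicon reporter cells (Huh7/Rep-Feo1b for 1b; Huh7.5-FGR-JC1-Rluc2A for 2a) kept in DMEM, 10% FCS, 0.5 mg/mL G418, 37 °C, 5% CO2. Seeded 1 × 10^4 cells/well, treated 8 h later with 100 μM compound or DMSO for 42 h. Luciferase signal read as percent of DMSO controls. Viability by MTS assay in parental Huh7.5 cells. Average of two independent experiments in duplicate.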

[2] = Cytotoxicity against human Huh7.5 cells assessed as cell viability at 100 uM after 42 hrs by MTS assay; type: cell-based, Huh-7; details: read-out: Activity
Hepatitis C virus [3] = assay: Antiviral activity against Hepatitis C virus subtype 1b infected in human HuH7 cells assessed as inhibition of viral RNA replication at 100 uM after 42 hrs by […] assay relative to control; type: functional, Hepacivirus hominis; details: genotype 1b; for inhibition at 100 µM: Huh-7, 42 h; for inhibition: Hepacivirus hominis, Huh-7; procedure, shortened: as §1
[4] = Inhibition of HCV NS5B RdRp activity transfected in BHK cells at 100 uM after 42 hrs by dual-glo luciferase reporter gene assay relative to control; type: cell-based; details: Hepacivirus hominis
Procedure, shortened: (§2)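 BHK cells stably carrying NS5B plus bicistronic (+)FLuc-(−)UTR-RLuc reporter, grown in DMEM, 10% FBS, 1 mg/mL G418, blasticidin. Seeded 1 × 10^4 cells/well, given 100 μM compound 8 h later, lysed 42 h post-treatment, dual luciferase read. Viability taken as firefly luciferase relative to DMSO controls. NS5B activity taken as percent reduction in RLuc/FLuc ratio versus DMSO. Two independent experiments in duplicate.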

Hepacivirus hominis = assay: Inhibition of HCV NS5BCdelta21 RdRp activity at 100 uM after 1 hr by liquid scintillation counting analysis in presence of [alpha-32P]UTP relative to control
Procedure, shortened: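 Template 0.25 μM polyrA/U12, with 25 μM UTP plus [α-32P]UTP. Inhibitor at 100 μM, 1 h, 30 °C. Stopped with cold 5% TCA/0.5 mM pyrophosphate, product filter-captured and counted by scintillation. Background-subtracted, relative to DMSO (100%). At least two independent experiments in duplicate.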

[5] = Cytotoxicity against BHK cells transfected with HCV NS5B RdRp assessed as cell viability at 100 uM after 42 hrs by luciferase reporter gene assay; type: cell-based, Mesocricetus auratus; details: hamster, read-out: Activity; procedure, shortened: as §2
[6] = Inhibition of HCV NS5BCdelta21 RdRp activity after 1 hr by liquid scintillation counting analysis in presence of [alpha-32P]UTP; parameters: species or system Hepacivirus hominis
Procedure, shortened: (§3)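 NS5BCΔ21 (300 ng) was incubated 1 h at 30 °C with 0.25 μM polyrA/U12, 25 μM UTP plus [α-32P]UTP and 1.0 mM MnCl2 in 20 mM Tris-HCl pH 7.0 with NaCl, Na glutamate, DTT, BSA, Tween-20, glycerol and RNase inhibitor. Reactions were stopped with cold 5% TCA/pyrophosphate, captured on GF-B filters and scintillation-counted versus a background-subtracted DMSO control. Screening used 100 μM; IC50 came from 8–12-point curves, duplicate, two experiments.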

[7] = Selectivity ratio for Hepatitis C virus subtype 2a infected in human Huh7.5 cells over Hepatitis C virus subtype 1b infected in human HuH7 cells; type: functional, Huh-7
[8] = Inhibition of HCV NS5B RdRp activity; parameters: species or system Hepacivirus hominis; procedure, shortened: as §3
[9] = Inhibition of 6xHis-tagged HCV NS5B RdRp activity; parameters: species or system Hepacivirus hominis; procedure, shortened: as §3

IC50 [8] [µM] | IC50 [9] [µM] | Compound | inhibition at 100 µM (Hepatitis C virus [1]) [%] | viability at 42 h, 100 µM [2] [%] | inhibition at 100 µM (Hepatitis C virus [3]) [%] | inhibition [4] | inhibition (Hepacivirus hominis) [%] | viability at 42 h, 100 µM [5] [%] | IC50 [6] [µM] | Selectivity ratio [7] | inhibition (Hepatitis C virus [1]) | inhibition (Hepatitis C virus [3])
 |  | O=C1N/C(=N\c2nnc(-c3ccc(F)cc3)s2)S/C1=C\c1ccc([N+](=O)[O-])cc1 | 50.4 | 13.9 | 51.2 | 7% | 24.1 | 14.6 |  |  |  | 
 |  | O=C1N/C(=N\c2nnc(-c3ccc(Cl)cc3)s2)S/C1=C\c1ccccc1F | 98.5 | 13.1 | 96.4 | 65.6% | 56.2 | 12.8 | 56.2 |  |  | 
 |  | O=C1N/C(=N\c2nnc(-c3ccc(F)cc3)s2)S/C1=C\c1ccc(Cl)cc1Cl | 54.7 | 4.2 | 29.4 | inactive | 11.5 | 0 |  | 1.6 |  | 
 |  | O=C1N/C(=N\c2nnc(-c3ccc(Cl)cc3)s2)S/C1=C\c1ccc(Cl)cc1Cl |  | 0 |  | inactive | 25.7 | 0 |  |  | inactive | inactive
 |  | O=C1N/C(=N\c2nnc(-c3ccc(F)cc3)s2)S/C1=C\c1ccccc1Cl | 95.3 | 15.6 | 98 | 61% | 53.9 | 11.4 | 64.9 |  |  | 
 |  | O=C1N/C(=N\c2nnc(-c3ccc(Cl)cc3)s2)S/C1=C\c1c(F)cccc1Cl |  | 0 |  | inactive | 60.3 | 0 | 45.3 |  | inactive | inactive
 |  | O=C1N/C(=N\c2nnc(-c3ccc(Cl)cc3)s2)S/C1=C\c1c(Cl)cccc1Cl | 98.1 | 76 | 98.5 |  | 82 | 94.9 | 5.6 |  |  | 
 |  | O=C1N/C(=N\c2nnc(-c3ccc(F)cc3)s2)S/C1=C\c1ccccc1F | 96.1 | 59.9 | 97.4 | 11% | 62.4 | 55.7 | 51.1 |  |  | 
 |  | O=C1N/C(=N\c2nnc(-c3ccc(Cl)cc3)s2)S/C1=C\c1ccccc1Cl |  | 0 |  | inactive | 73.6 | 0 | 33.8 |  | inactive | inactive
 |  | O=C1N/C(=N\c2nnc(-c3ccc(Cl)cc3)s2)S/C1=C\c1cccc(F)c1 | 95.6 | 60.3 | 92.8 | 63.1% | 65.5 | 58.1 | 48.2 |  |  | 
 |  | COc1cccc(OC)c1/C=C1\S/C(=N/c2nnc(-c3ccc(Cl)cc3)s2)NC1=O | 98.9 | 80.4 | 97.7 |  | 24.1 | 87.4 |  |  |  | 
 |  | O=C(CCl)Nc1nnc(-c2ccc(Cl)cc2)s1 |  | 81.9 |  |  | 20 | 98.9 |  |  |  | 
 |  | O=C1N/C(=N\c2nnc(-c3ccc(F)cc3)s2)S/C1=C\c1c(Cl)cccc1Cl | 98.9 | 73.2 | 98.8 | 13.6% | 74.1 | 72.2 | 19.8 |  |  | 
 |  | O=C(CCl)Nc1nnc(-c2ccc(F)cc2)s1 |  | 84.8 |  |  | 16 | 98.3 |  |  |  | 
48 |  | O=C(NN1C(=O)CSC1c1ccccc1F)c1cc(-c2ccc(F)cc2F)ccc1O (stereo not drawn) |  |  |  |  |  |  |  |  |  | 
 | 0.44 | O=C1/C(=C/c2ccc(Br)cc2)SC(=S)N1NS(=O)(=O)c1ccccc1 |  |  |  |  |  |  |  |  |  | 
 |  | Nc1nnc(-c2ccc(Cl)cc2)s1 | 72.8 | 32.4 | 37.4 | inactive | 16.8 | 28.6 |  | 1.6 |  | 
 |  | COc1cccc(OC)c1/C=C1\S/C(=N/c2nnc(-c3ccc(F)cc3)s2)NC1=O | 93.2 | 63 | 87.7 | inactive | 19.7 | 73.7 |  |  |  | 
 |  | O=C1N/C(=N\c2nnc(-c3ccc(Cl)cc3)s2)S/C1=C\c1ccc(F)cc1 | 94.9 | 64.2 | 82.2 | inactive | 25 | 73.1 |  |  |  | 
 |  | O=C1N/C(=N\c2nnc(-c3ccc(Cl)cc3)s2)S/C1=C\c1ccc([N+](=O)[O-])cc1 |  |  |  |  | 33 |  |  |  |  | 
 |  | O=C1N/C(=N\c2nnc(-c3ccc(F)cc3)s2)S/C1=C\c1cccc(F)c1 | 98 | 59.7 | 95.5 | 85.9% | 72 | 55.1 | 34.6 |  |  | 
 |  | O=C1CS/C(=N/c2nnc(-c3ccc(Cl)cc3)s2)N1 | 89.8 | 13.3 | 54.1 | 65.7% | 74.4 | 15.2 | 42.5 | 1.6 |  | 
 |  | Nc1nnc(-c2ccc(F)cc2)s1 | 52.4 | 18.6 | 46.8 | 9.4% | 15.4 |  |  |  |  | 
 |  | O=C1N/C(=N\c2nnc(-c3ccc(F)cc3)s2)S/C1=C\c1c(F)cccc1Cl | 98.5 | 74.6 | 99.4 |  | 28.1 | 89.8 |  |  |  | 
 |  | O=C1CS/C(=N/c2nnc(-c3ccc(F)cc3)s2)N1 | 72.8 | 14 | 70 | 57.9% | 76.1 |  | 38.6 |  |  | 
